Experimental data taken from publication PMC8154199 (JACS Au, 2021).

Experiments:
[1] = tested on: P. falciparum strain Dd2; test: Growth inhibition assay with highly synchronized P. falciparum, SYBR green; assay type: cell-based; conditions: Plasmodium falciparum, DD2, 72 h, read-out: IC50 P. falciparum Dd2
[2] = CID-ESI-MS stability of heme-drug complexes; assay type: binding; conditions: 4-heme m/z 960.2; AQ-heme m/z 971.3; CQ-heme m/z 935.4
In short: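 Hematin was made fresh from hemin in 50% ammonia. Test compound stock was in ACN or water. Hematin and compound were mixed equimolar at 100 μM in CH3CN/H2O (50:50), then diluted to 50 μM in ACN/H2O/HCOOH (50:50:1). Samples were infused at 5 μL·min–1 into an orthogonal ESI-TOF. CID used capillary exit (cone) voltage 120–400 V in 20 V steps, and adduct stability responses were plotted against voltage.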

[3] = Probe solubility in aqueous ACN by absorbance kinetics; assay type: physicochemical; conditions: aqueous ACN solutions (Figure S16)
In short: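 Solubility was assessed in 2% ACN by spectrophotometric absorbance kinetics over decreasing test compound concentrations, starting at 20 μM.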

[4] = tested on: human fibroblasts hMRC-5; test: Toxicity against human fibroblasts hMRC-5; assay type: cell-based; conditions: Fibroblast, read-out: IC50 hMRC-5

| Structure (SMILES) | IC50 [1] [nM] | residual complex at high fragmentor voltage (ion abundance) [2] | solubility sequence, from the less to the most soluble [3] | IC50 [4] [nM] |
| --- | --- | --- | --- | --- |
| CCN(CC)CCCC(C)Nc1ccnc2cc(Cl)ccc12 (centres unmarked) [chloroquine, reference compound] | 189 | did not show a residual covalent adduct |  |  |
| CN(C)c1ccc2nc3ccc(=[N+](C)C)cc-3sc2c1 [methylene blue, reference compound] | 7 |  |  |  |
| C#Cc1ccc(C(=O)C2=C(C)C(=O)c3ccccc3C2=O)cc1 [probe 7] | 1810 ± 302 |  | probe 10 < probe 8 ≈ probe 7 < probe 9 | 20500 |
| C#Cc1ccc(CC2=C(C)C(=O)c3ccccc3C2=O)cc1 [probe 11, 2-(4-ethynylbenzyl)-3-methylnaphthalene-1,4-dione] | 49 ± 15 |  |  | > 64000 |
